Assay results reported in ChEMBL document CHEMBL1133685, “Synthesis of new 2,6-prolylxylidide analogues of tocainide as stereoselective blockers of voltage-gated Na(+) channels with increased potency and improved use-dependent activity” (J Med Chem, 2000).

Key:
[1] = Ratio of IC50 tonic block to IC50 phasic block; format: functional
[2] = Half maximal concentration for producing a phasic block in skeletal muscle fibers (cumulative sodium current reduction at 10 Hz stimulations frequency); format: functional, tissue-based, Muscle tissue
How it was run: (§1)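 Four-pool grease-gap voltage clamp on single skeletal muscle fibers; the central pool held external solution (mM: NaCl 77, choline Cl 38, CaCl2 1.8, KCl 2.5, Na2HPO4 2.15, NaH2PO4 0.85) with drug added. Recordings at 10 °C after 10 min equilibration, holding potential -100 mV, 10-ms test pulses to -20 mV. IC50 for I_Namax block came from a logistic fit of concentration-response data, 3-7 fibers per point, mean ± SEM.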

[3] = In vitro potential anti-myotonic activity as potency in phasic block in relation to tocainide (tocainide = 1); format: functional
How it was run: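 Phasic block was measured at 10 Hz by voltage clamp of skeletal muscle fiber Na+ current at 10 °C, holding potential -100 mV, pulses to -20 mV. The IC50 came from a logistic concentration-response fit, and potency was expressed relative to tocainide (tocainide = 1).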

[4] = Half maximal concentration for producing a tonic block in skeletal muscle fibers (block of sodium channel at resting conditions evaluated during infrequent depolarizing pulses); format: functional, tissue-based, Muscle tissue; how it was run: as §1

SMILES	Ratio [1]	IC50 [2] [µM]	Activity [3]	IC50 [4] [µM]
Cc1cccc(C)c1N(C)C(=O)[C@H]1CCCN1C	> 1.1	440	0.6	> 500
Cc1cccc(C)c1N(C)C(=O)[C@H]1CCCN1	1.6	217	1	340
Cc1cccc(C)c1NC(=O)[C@@H]1CCCN1	5.2	44	5	230
Cc1cccc(C)c1N(C)C(=O)[C@@H]1CCCN1C	1.4	198	1.1	286
Cc1cccc(C)c1NC(=O)[C@@H](C)N [(R)-TOCAINIDE]	2.1	270	1	580
Cc1cccc(C)c1NC(=O)[C@@H]1CCCN1C	3.4	28	8	106
Cc1cccc(C)c1NC(=O)[C@H]1CCCN1	8.5	13	21	110
Cc1cccc(C)c1N(C)C(=O)[C@@H]1CCCN1	1.5	67	3	104
Cc1cccc(C)c1NC(=O)[C@H](C)N [S-TOCAINIDE]	2.4	220	1	520
Cc1cccc(C)c1NC(=O)[C@H]1CCCN1C	3	100	2.7	300
